Source: article PMC10413833 (ACS Omega, 2023)
Converted amounts (≈) assume the structure as drawn.

Tests used:
[1] = tested on: MRSA3; assay: In vitro antibacterial activity; type: cell-based; settings: Staphylococcus aureus
[2] = tested on: MRSA5; assay: In vitro antibacterial activity; type: cell-based; settings: Staphylococcus aureus
[3] = tested on: MRSA1; assay: In vivo antibacterial activity, survival of MRSA1 infected mice; set-up: species or system BALB/c mice; settings: for survival (%): final survival rate after 7 days
Procedure, shortened: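 Female BALB/c mice (6–8 weeks, 18-22 g) were housed under SPF conditions. They were infected via the tail vein with 0.1 mL of a Columbia broth culture of clinical MRSA1 diluted to OD600 1.5. One hour later, test compound or vancomycin was given IV at 2.5, 10 or 40 mg/kg; an untreated model group was included. Deaths were recorded daily for 7 days to build survival curves. Tissues were examined by H&E histology.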

[4] = comparison value for vancomycin ref 18, 19; cited from earlier work
[5] = tested on: MRSA1; assay: In vitro antibacterial activity; type: cell-based; settings: Staphylococcus aureus
[6] = tested on: MRSA4; assay: In vitro antibacterial activity; type: cell-based; settings: Staphylococcus aureus
[7] = tested on: MRSA2; assay: In vitro antibacterial activity; type: cell-based, Staphylococcus aureus

SMILES: CN[C@H](CC(C)C)C(=O)N[C@H]1C(=O)N[C@@H](CC(N)=O)C(=O)N[C@H]2C(=O)N[C@H]3C(=O)N[C@H](C(=O)N[C@H](C(=O)O)c4cc(O)cc(O)c4-c4cc3ccc4O)[C@H](O)c3ccc(c(Cl)c3)Oc3cc2cc(c3O[C@@H]2O[C@H](CO)[C@@H](O)[C@H](O)[C@H]2O[C@H]2C[C@](C)(N)[C@H](O)[C@H](C)O2)Oc2ccc(cc2Cl)[C@H]1O [vancomycin]
- MIC [1]: 512 µg/mL (≈ 353 µM)
- MIC [2]: 256 µg/mL (≈ 177 µM)
- survival (%) ([3]; 2.5 mg/kg (low-dose)): 0%
- number of mice surviving ([3]; 2.5 mg/kg via tail vein, day1, 6 mice): 3
- number of mice surviving ([3]; 2.5 mg/kg via tail vein, day2, 6 mice): 2
- number of mice surviving ([3]; 2.5 mg/kg via tail vein, day3, 6 mice): 2
- number of mice surviving ([3]; 2.5 mg/kg via tail vein, day4, 6 mice): 2
- number of mice surviving ([3]; 2.5 mg/kg via tail vein, day5, 6 mice): 1
- number of mice surviving ([3]; 2.5 mg/kg via tail vein, day6, 6 mice): 1
- number of mice surviving ([3]; 2.5 mg/kg via tail vein, day7, 6 mice): 0
- survival (%) ([3]; 10 mg/kg (medium-dose)): 16.7%
- number of mice surviving ([3]; 10 mg/kg via tail vein, day1, 6 mice): 6
- number of mice surviving ([3]; 10 mg/kg via tail vein, day2, 6 mice): 5
- number of mice surviving ([3]; 10 mg/kg via tail vein, day3, 6 mice): 2
- number of mice surviving ([3]; 10 mg/kg via tail vein, day4, 6 mice): 2
- number of mice surviving ([3]; 10 mg/kg via tail vein, day5, 6 mice): 2
- number of mice surviving ([3]; 10 mg/kg via tail vein, day6, 6 mice): 1
- number of mice surviving ([3]; 10 mg/kg via tail vein, day7, 6 mice): 1
- survival (%) ([3]; 40 mg/kg (high-dose)): 33.3%
- number of mice surviving ([3]; 40 mg/kg via tail vein, day1, 6 mice): 5
- number of mice surviving ([3]; 40 mg/kg via tail vein, day2, 6 mice): 5
- number of mice surviving ([3]; 40 mg/kg via tail vein, day3, 6 mice): 5
- number of mice surviving ([3]; 40 mg/kg via tail vein, day4, 6 mice): 4
- number of mice surviving ([3]; 40 mg/kg via tail vein, day5, 6 mice): 2
- number of mice surviving ([3]; 40 mg/kg via tail vein, day6, 6 mice): 2
- number of mice surviving ([3]; 40 mg/kg via tail vein, day7, 6 mice): 2
- ED50 ([3]; Mus musculus): 59.7 mg/kg
- kidney infection, H&E staining ([3]; high-dose (40 mg/kg)): severe kidney infection
- kidney infection, H&E staining ([3]; low-dose (2.5 mg/kg)): severe kidney infection
- kidney infection, H&E staining ([3]; medium-dose (10 mg/kg)): severe kidney infection
- half-life (T1/2) [4]: 4.3 ± 1.9 h
- MIC [5]: 256 µg/mL (≈ 177 µM)
- MIC [6]: 256 µg/mL (≈ 177 µM)
- MIC ([7]; Staphylococcus aureus): > 512 µg/mL
- MIC ([7]; clinical isolate MRSA2): >512 µg/mL
